Source: ChEMBL document CHEMBL2311375, “Synthesis and characterization of a small analogue of the anticancer natural product leinamycin” (Bioorg Med Chem, 2013)
Activity calls are given as the source filed them. The rule behind the calls is not given here.

How the values were obtained:
[1] = Induction of oxidative supercoiled double-stranded plasmid DNA strand (unknown origin) cleavage at 250 uM after 3 to 15 hrs using ethidium bromide staining by agarose gel electrophoresis in presence of 375 uM 2-mercaptoethanol and catalase
Procedure, shortened: (§1)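 Supercoiled plasmid DNA (30 μM bp) incubated 3–15 h at 37 °C in sodium phosphate buffer (50 mM, pH 7) with 10% v/v acetonitrile. Final concentrations: compound 250 μM, 2-mercaptoethanol 375 μM where added. Catalase (100 μg/mL) added before compound where used. Forms I and II resolved on 0.9% agarose gel (80 V, 3 h, 1x TAE), stained with ethidium bromide, visualized by UV and quantified by image analysis. Breaks per plasmid S = −ln f1, f1 = fraction form I.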

[2] = Induction of supercoiled double-stranded plasmid DNA strand (unknown origin) cleavage at 250 uM after 3 to 15 hrs using ethidium bromide staining by agarose gel electrophoresis; procedure, shortened: as §1
[3] = Induction of oxidative supercoiled double-stranded plasmid DNA strand (unknown origin) cleavage at 250 uM after 3 to 15 hrs using ethidium bromide staining by agarose gel electrophoresis in presence of 375 uM 2-mercaptoethanol; procedure, shortened: as §1

| Compound | Activity [1] | Activity [2] | Activity [3] |
| --- | --- | --- | --- |
| CC(C)=CCCC1(C)CC(=O)S[S+]1[O-] (configuration not stated) | inactive | inactive | Active |
| O=c1s[s+]([O-])c2ccccc12 (configuration not stated) | inactive | inactive | Active |
| CC(C)=CCCC1(C)CC(=O)S[S+]1[O-] (mixture of isomers) | inactive | inactive | Active |
| CC(C)=CCCC1(C)CC(=O)S[S+]1[O-] (single isomer, unassigned) | inactive | inactive | Active |
